Laboratory results reported in ChEMBL document CHEMBL1155796, “Lupane-type triterpenoids from Microtropis fokienensis and Perrottetia arisanensis and the apoptotic effect of 28-hydroxy-3-oxo-lup-20(29)-en-30-al” (J Nat Prod, 2008).
≈ marks a conversion by molar mass, not a printed value. Calls of active or inactive are those of the source. No cut-off for these calls is given here.

Tests used:
HL-60 [1] = test: Cell cycle arrest in human HL60 cells assessed as accumulation at G2 cells at 5 ug/ml after 24 hrs; type: functional
How it was run: (§1)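 Treated and control HL60 cells harvested, washed in cold PBS, fixed in 70% ethanol and held at 4 °C. […] DNA content read by flow cytometry. Fractions in sub-G1, G0/G1, S and G2/M assigned by cell-cycle modelling software.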

HepG2 = test: Cytotoxicity against human HepG2 cells by MTT assay; type: functional, cell-based
How it was run: (§2)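 Freshly trypsinized cells were seeded at 5000-10 000 per well, and compounds were added from DMSO stocks and left for 3 days. Attached cells were then given MTT ([…], 1 h) and dissolved in DMSO, with absorbance read at 550 nm.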

HL-60 [2] = test: Cell cycle arrest in human HL60 cells assessed as accumulation at G2 cells at 1.250 ug/ml after 24 hrs; type: functional; how it was run: as §1
HL-60 [3] = test: Cell cycle arrest in human HL60 cells assessed as accumulation at S cells at 2.5 ug/ml after 24 hrs; type: functional; how it was run: as §1
HL-60 [4] = test: Cell cycle arrest in human HL60 cells assessed as accumulation at subG1 cells at 0.625 ug/ml after 24 hrs by flow cytometry; type: functional; how it was run: as §1
A549 = test: Cytotoxicity against human A549 cells by MTT assay; type: functional, cell-based; how it was run: as §2
HL-60 [5] = test: Cytotoxicity against human HL60 cells by MTT assay; type: functional, cell-based; how it was run: as §2
MDA-MB-231 = test: Cytotoxicity against human MDA-MB-231 cells by MTT assay; type: functional, cell-based; how it was run: as §2
HL-60 [6] = test: Induction of apoptosis in human HL60 cells assessed as increase in Bax protein level by Western blotting; type: functional, cell-based
How it was run: (§3)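 Lysate cleared at 20000g, 30 min, 4 °C and protein measured by BCA. 50 µg resolved on 12% SDS-PAGE, blotted to PVDF and probed for PARP, Bax and Bcl-2, with β-tubulin as loading control.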

HL-60 [7] = test: Induction of apoptosis in human HL60 cells assessed as PARP cleavage by Western blotting; type: functional, cell-based; how it was run: as §3
[8] = Cytotoxicity against human Hep3B cells by MTT assay; type: functional, cell-based, Hep 3B2; how it was run: as §2
HL-60 [9] = test: Induction of apoptosis in human HL60 cells assessed as effect on Bcl2 protein level by Western blotting; type: functional, cell-based; how it was run: as §3
HL-60 [10] = test: Cell cycle arrest in human HL60 cells assessed as accumulation at G0/G1 cells at 5 ug/ml after 24 hrs; type: functional; how it was run: as §1
HL-60 [11] = test: Cell cycle arrest in human HL60 cells assessed as accumulation at G0/G1 cells at 2.5 ug/ml after 24 hrs; type: functional; how it was run: as §1
HL-60 [12] = test: Cell cycle arrest in human HL60 cells assessed as accumulation at subG1 cells at 5 ug/ml after 24 hrs; type: functional; how it was run: as §1
HL-60 [13] = test: Cell cycle arrest in human HL60 cells assessed as accumulation at subG1 cells at 1.250 ug/ml after 24 hrs; type: functional; how it was run: as §1
HL-60 [14] = test: Cell cycle arrest in human HL60 cells assessed as accumulation at subG1 cells at 2.5 ug/ml after 24 hrs; type: functional; how it was run: as §1
HL-60 [15] = test: Cell cycle arrest in human HL60 cells assessed as accumulation at G2 cells at 0.625 ug/ml after 24 hrs by flow cytometry; type: functional; how it was run: as §1
HL-60 [16] = test: Cell cycle arrest in human HL60 cells assessed as accumulation at S cells at 5 ug/ml after 24 hrs; type: functional; how it was run: as §1
HL-60 [17] = test: Cell cycle arrest in human HL60 cells assessed as accumulation at S cells at 1.250 ug/ml after 24 hrs; type: functional; how it was run: as §1
HL-60 [18] = test: Cell cycle arrest in human HL60 cells assessed as accumulation at G0/G1 cells at 0.625 ug/ml after 24 hrs by flow cytometry; type: functional; how it was run: as §1
MCF7 = test: Cytotoxicity against human MCF7 cells by MTT assay; type: functional, cell-based; how it was run: as §2
Ca9-22 = test: Cytotoxicity against human sCa9-22 cells by MTT assay; type: functional, cell-based; how it was run: as §2
HL-60 [19] = test: Cell cycle arrest in human HL60 cells assessed as accumulation at S cells at 0.625 ug/ml after 24 hrs by flow cytometry; type: functional; how it was run: as §1
HL-60 [20] = test: Cell cycle arrest in human HL60 cells assessed as accumulation at G2 cells at 2.5 ug/ml after 24 hrs; type: functional; how it was run: as §1
HL-60 [21] = test: Cell cycle arrest in human HL60 cells assessed as accumulation at G0/G1 cells at 1.250 ug/ml after 24 hrs; type: functional; how it was run: as §1
B16 = test: Cytotoxicity against mouse B16 cells; type: functional, cell-based

Structure (SMILES)	IC50 (HepG2) [µg/mL]	IC50 (A549) [µg/mL]	IC50 (HL-60 [5]) [µg/mL]	IC50 (MDA-MB-231) [µg/mL]	IC50 [8] [µg/mL]	IC50 (MCF7) [µg/mL]	IC50 (Ca9-22) [µg/mL]	IC50 (B16) [µg/mL]	further results
C=C(C=O)[C@@H]1CC[C@]2(CO)CC[C@]3(C)[C@H](CC[C@@H]4[C@@]5(C)CCC(=O)C(C)(C)[C@@H]5CC[C@]43C)[C@@H]12	12.6 (≈ 27.7 µM)	16.4 (≈ 36.1 µM)	1.6 (≈ 3.52 µM)	7.9 (≈ 17.4 µM)	4.7 (≈ 10.3 µM)	2.9 (≈ 6.38 µM)	1.4 (≈ 3.08 µM)	–	Activity (HL-60 [1]): 7.8%; Activity (HL-60 [2]): 11.2%; Activity (HL-60 [3]): 22.3%; Activity (HL-60 [4]): 1.6%; Activity (HL-60 [6]): Active; Activity (HL-60 [7]): Active; Activity (HL-60 [9]): inactive; Activity (HL-60 [10]): 14.6%; Activity (HL-60 [11]): 56%; Activity (HL-60 [12]): 57.8%; Activity (HL-60 [13]): 2.8%; Activity (HL-60 [14]): 10.2%; Activity (HL-60 [15]): 13.9%; Activity (HL-60 [16]): 19.8%; Activity (HL-60 [17]): 30.5%; Activity (HL-60 [18]): 54.2%; Activity (HL-60 [19]): 30.3%; Activity (HL-60 [20]): 11.5%; Activity (HL-60 [21]): 55.5%
C=C(CO)[C@@H]1CC[C@]2(C)CC[C@]3(C)[C@H](CC[C@@H]4[C@@]5(C)CCC(=O)C(C)(C)[C@@H]5CC[C@]43C)[C@@H]12	–	–	–	–	–	–	–	9.2 (≈ 20.9 µM)	–
C=C(C)[C@@H]1CC[C@]2(CO)CC[C@]3(C)[C@H](CC[C@@H]4[C@@]5(C)CC[C@@H](O)C(C)(C)[C@@H]5CC[C@]43C)[C@@H]12 [3-EPI-BETULIN]	6.7 (≈ 15.1 µM)	15.7 (≈ 35.5 µM)	1.7 (≈ 3.84 µM)	> 20	9.3 (≈ 21 µM)	16 (≈ 36.1 µM)	> 20	–	–
C=C(C)[C@@H]1CC[C@]2(C(=O)O)CC[C@]3(C)[C@H](CC[C@@H]4[C@@]5(C)CC[C@H](O)C(C)(C)[C@@H]5CC[C@]43C)[C@@H]12 [BETULINIC ACID]	3.1 (≈ 6.79 µM)	2.8 (≈ 6.13 µM)	2 (≈ 4.38 µM)	3.5 (≈ 7.66 µM)	1.7 (≈ 3.72 µM)	4 (≈ 8.76 µM)	> 20	5 (≈ 10.9 µM)	–
COc1cccc2c1C(=O)c1c(O)c3c(c(O)c1C2=O)C[C@@](O)(C(=O)CO)C[C@@H]3O[C@H]1C[C@H](N)[C@H](O)[C@H](C)O1 [DOXORUBICIN]	0.17 (≈ 0.313 µM)	–	0.003 (≈ 0.00552 µM)	0.15 (≈ 0.276 µM)	0.27 (≈ 0.497 µM)	0.32 (≈ 0.589 µM)	0.09 (≈ 0.166 µM)	–	–
C=C(C)[C@@H]1CC[C@]2(C(=O)O)CC[C@]3(C)[C@H](CC[C@@H]4[C@@]5(C)CC[C@@H](O)C(C)(C)[C@@H]5CC[C@]43C)[C@@H]12 [EPIBETULINIC ACID]	9.3 (≈ 20.4 µM)	9.7 (≈ 21.2 µM)	2.3 (≈ 5.04 µM)	9.2 (≈ 20.1 µM)	8.1 (≈ 17.7 µM)	9.7 (≈ 21.2 µM)	–	–	–
